Source: ChEMBL document CHEMBL1138786, “Synthesis of benzodithiol-2-yl-substituted nucleoside derivatives as lead compounds having anti-bovine viral diarrhea virus activity” (J Med Chem, 2004)
“And” between values parts separate entries of the source, which are not always exact repeats. Equal values may be shown once.

Tests used:
[1] = Ratio of cytotoxicity to anti BVDV activity of the compound; design: species or system Bos taurus; conditions: cattle; for selectivity ratio: read-out: CC50/EC50
[2] = Anti BVDV activity in MDBK (Madin-darby bovine kidney) cells; type: functional, Bos taurus
How it was run: (§1)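 MDBK cells in DMEM with 10% heat-inactivated horse serum, penicillin and streptomycin, seeded at 5 × 10^5 cells/ml and incubated overnight at 37 °C. Infected with about 100 focus forming units of BVDV (nose strain) in the presence of graded compound concentrations for 24 h. Monolayers washed with PBS, overlaid with medium containing bactoagar, incubated a further 24 h. Viral foci counted microscopically.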

Bos taurus [3] = species on record: Bos taurus; assay: Anti BVDV activity relative to ribavirin; type: functional
[4] = Cytotoxicity in MDBK (Madin-darby bovine kidney) cells; type: cell-based, Bos taurus; conditions: cattle
How it was run: (§2)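 Cell viability assay: MDBK cells at 2 × 10^4 per well, cultured with graded compound concentrations at 37 °C for 3 days. Viable cells measured colorimetrically with a water-soluble tetrazolium dye.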

[5] = Anti BVDV activity in MDBK (Madin-darby bovine kidney) cells (Ribavirin EC50 1.2 and CC50 >100); type: functional, Bos taurus; how it was run: as §1
Bos taurus [6] = species on record: Bos taurus; assay: Anti BVDV activity relative to ribavirin (EC50 1.2 and CC50 >100); type: functional
[7] = Cytotoxicity in MDBK (Madin-darby bovine kidney) cells (Ribavirin EC50 1.2 and CC50 >100); type: cell-based, Bos taurus; conditions: cattle; how it was run: as §2
[8] = Anti-bovine viral diarrhoea virus activity relative to ribavirin; type: functional, Bos taurus
[9] = Anti BVDV activity in MDBK (Madin-darby bovine kidney) cells (Ribavirin EC50 0.61 and CC50 90.2); type: functional, Bos taurus; how it was run: as §1
Bos taurus [10] = species on record: Bos taurus; assay: Anti BVDV activity relative to ribavirin (Ribavirin EC50 0.61 and CC50 90.2); type: functional
[11] = Cytotoxicity in MDBK (Madin-darby bovine kidney) cells (Ribavirin EC50 0.61 and CC50 90.2); type: cell-based, Bos taurus; conditions: cattle; how it was run: as §2

Structure (SMILES)	selectivity ratio [1]	EC50 [2]	EC50rel (Bos taurus [3])	CC50 [4]	further results
Nc1nc(O)c2ncn([C@@H]3O[C@H](CO)C(O)[C@@H]3OC3Sc4ccccc4S3)c2n1 (stereo partly drawn)	5.09	14.4 µM	21.5	73.2 µM	–
OC[C@H]1O[C@@H](n2cnc3c(O)ncnc32)[C@@H](OC2Sc3ccccc3S2)C1O (stereo partly drawn)	3.21	–	–	–	EC50 [5]: 18.4 µM; EC50rel (Bos taurus [6]): 15.3; CC50 [7]: 59.2 µM
O=c1ccn([C@@H]2O[C@H](CO)C(O)[C@@H]2OC2Sc3ccccc3S2)c(=O)[nH]1 (stereo partly drawn)	1.19	56.7 µM	84.6	67.3 µM	–
Nc1ncnc2c1ncn2[C@@H]1O[C@H](CO)C(O)[C@@H]1OC1Sc2ccccc2S1 (stereo partly drawn)	1.89	39.2 µM	58.5	74.3 µM	–
Nc1ccn([C@@H]2O[C@H](CO)C(O)[C@@H]2OC2Sc3ccccc3S2)c(=O)n1 (stereo partly drawn)	2.47	28.5 µM	42.5	70.4 µM	–
O=c1ccn([C@@H]2O[C@H](CO)C(OC3Sc4ccccc4S3)[C@@H]2OC2Sc3ccccc3S2)c(=O)[nH]1 (stereo partly drawn)	–	< 48 µM	< 71.7	48 µM	–
O=c1ccn([C@@H]2O[C@H](CO)C(OC3Sc4ccccc4S3)[C@@H]2O)c(=O)[nH]1 (stereo partly drawn)	1.46	50.6 µM	75.5	73.9 µM	–
Cc1cn([C@H]2C[C@H](OC3Sc4ccccc4S3)[C@@H](CO)O2)c(=O)[nH]c1=O	1.5	46.8 µM	–	72.4 µM	EC50rel [8]: 31.2
CSc1ccccc1SCO[C@H]1C[C@H](n2ccc(N)nc2=O)O[C@@H]1CO	–	> 100 µM	–	> 100 µM	–
NC(=O)c1ncn([C@@H]2O[C@H](CO)[C@@H](O)[C@H]2O)n1 [RIBAVIRIN]	–	1.5 µM and 0.67 µM	1	> 100 µM	CC50/EC50 [1]: < 150 and > 67; EC50rel [8]: 1
Cc1cn([C@H]2C[C@H](OC3Sc4ccccc4S3)[C@@H](C)O2)c(=O)[nH]c1=O	0.93	86.7 µM	57.8	81.3 µM	–
CSc1ccccc1SCO[C@H]1C[C@H](n2cnc3c(N)ncnc32)O[C@@H]1CO	–	> 100 µM	–	> 100 µM	–
Nc1nc(O)c2ncn([C@H]3C[C@H](OC4Sc5ccccc5S4)[C@@H](CO)O3)c2n1	> 1.3	79.4 µM	52.9	> 100 µM	–
Nc1ncnc2c1ncn2[C@H]1C[C@H](OC2Sc3ccccc3S2)[C@@H](CO)O1	1.1	63.8 µM	42.5	68.4 µM	–
CSc1ccccc1SCO[C@H]1C[C@H](n2cc(C)c(=O)[nH]c2=O)O[C@@H]1CO	> 1.1	89.6 µM	59.7	> 100 µM	–
Nc1ccn([C@H]2C[C@H](OC3Sc4ccccc4S3)[C@@H](CO)O2)c(=O)n1	1	69.1 µM	46.1	69.7 µM	–
COC1Sc2ccccc2S1	–	> 100 µM	–	> 100 µM	–
COC(=O)Nc1ccn([C@@H]2O[C@H](CO)C(O)[C@@H]2OC2Sc3ccccc3S2)c(=O)n1 (stereo partly drawn)	1.19	–	–	–	EC50 [9]: 50.3 µM; EC50rel (Bos taurus [10]): 82.5; CC50 [11]: 60.1 µM
CSc1ccccc1SCO[C@H]1C[C@H](n2cnc3c(O)nc(N)nc32)O[C@@H]1CO	–	> 100 µM	–	> 100 µM	–
